From ChEMBL document CHEMBL3608250, “Fragment-Based Discovery of Potent and Selective DDR1/2 Inhibitors” (ACS Med Chem Lett, 2015)
Numbering of substitutions follows the chain as printed. Blank lines part the entries; values can stand above or below the compound they belong to. Calls of active or inactive are those of the source. The calls are words filed in the database; no cut-off is given here.

Columns and labels:
[1] = biological target: T1, Discoidin domain-containing receptor 2 (Homo sapiens) (UniProt Q16832); assay: Inhibition of DDR2 (unknown origin) at 100 uM after 1 hr by time resolved fluorescence method
T1 sequence (whole entry): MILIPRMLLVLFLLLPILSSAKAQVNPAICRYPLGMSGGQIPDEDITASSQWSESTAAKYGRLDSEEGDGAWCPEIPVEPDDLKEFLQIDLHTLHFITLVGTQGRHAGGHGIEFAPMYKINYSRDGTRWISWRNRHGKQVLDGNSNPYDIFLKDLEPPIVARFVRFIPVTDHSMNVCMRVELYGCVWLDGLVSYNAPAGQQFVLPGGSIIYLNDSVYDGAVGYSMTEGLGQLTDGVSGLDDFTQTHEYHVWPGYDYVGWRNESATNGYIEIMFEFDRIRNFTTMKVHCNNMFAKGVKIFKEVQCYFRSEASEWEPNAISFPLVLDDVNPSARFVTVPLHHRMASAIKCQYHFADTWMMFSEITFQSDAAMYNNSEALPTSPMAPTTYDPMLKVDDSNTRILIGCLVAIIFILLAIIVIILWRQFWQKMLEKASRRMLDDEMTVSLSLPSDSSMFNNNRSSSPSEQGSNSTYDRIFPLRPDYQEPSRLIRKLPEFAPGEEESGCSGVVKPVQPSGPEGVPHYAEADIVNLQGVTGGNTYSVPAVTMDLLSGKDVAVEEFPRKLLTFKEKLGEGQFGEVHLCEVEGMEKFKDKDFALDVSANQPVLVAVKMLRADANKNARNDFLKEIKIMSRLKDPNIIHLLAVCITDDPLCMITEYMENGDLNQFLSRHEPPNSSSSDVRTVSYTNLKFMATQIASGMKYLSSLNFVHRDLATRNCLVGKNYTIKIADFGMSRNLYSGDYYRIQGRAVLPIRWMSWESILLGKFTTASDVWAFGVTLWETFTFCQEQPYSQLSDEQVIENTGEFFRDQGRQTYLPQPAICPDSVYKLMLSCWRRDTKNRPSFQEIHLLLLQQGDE

[2] = biological target: T2, Epithelial discoidin domain-containing receptor 1 (Homo sapiens, UniProt Q08345); assay: Inhibition of DDR1 (unknown origin) after 1 hr by time resolved fluorescence method
[3] = biological target: T1, Discoidin domain-containing receptor 2 (Homo sapiens); assay: Inhibition of collagen I-induced DDR2 (unknown origin) phosphorylation expressed in HEK293 cells at 0.1 to 1 uM after 16 hrs by Western blotting; assay type: cell-based
Method in brief: (§1)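 HEK293 cells stably transfected with either wild-type DDR2 or the I638F mutant, giving DDR2 overexpression. Cells were left unstimulated or stimulated with collagen I and treated with compound. DDR2 tyrosine phosphorylation (pY) was read out by immunoblot.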

[4] = test system: T3, Discoidin domain-containing receptor 2 (Homo sapiens), Q16832 [I638F]; assay: Inhibition of collagen I-induced DDR2 I638F mutant (unknown origin) phosphorylation expressed in HEK293 cells at 0.1 to 1 uM after 16 hrs by Western blotting; assay type: cell-based; method in brief: as §1
T3 sequence (whole entry): T1 sequence (whole entry) with I638F

[5] = biological target: T2, Epithelial discoidin domain-containing receptor 1; assay: Inhibition of DDR1 (unknown origin) at 0.0015 uM after 1 hr by time resolved fluorescence method
[6] = Antiproliferative activity against human NCI-H2286 cells expressing DDR2 mutant after 72 hrs by alamar blue assay; assay type: functional, cell-based; conditions: NCI-H2286, 72 h
[7] = Antiproliferative activity against human HCC366 cells expressing DDR2 mutant after 72 hrs by alamar blue assay; assay type: functional, cell-based; conditions: HCC366, 72 h
[8] = biological target: T4, Mast/stem cell growth factor receptor Kit (Homo sapiens, UniProt P10721); conditions: 0.003 uM
[9] = biological target: T5, Discoidin domain-containing receptor 2 (Homo sapiens, UniProt Q16832); assay: Inhibition of DDR2 (unknown origin) after 1 hr by time resolved fluorescence method
T5 sequence (Q16832 whole entry): T1 sequence (whole entry)

[10] = biological target: T2, Epithelial discoidin domain-containing receptor 1; assay: Inhibition of DDR1 (unknown origin) at 0.005 uM after 1 hr by time resolved fluorescence method
[11] = biological target: Proto-oncogene tyrosine-protein kinase Src (Homo sapiens) (UniProt P12931); assay: Inhibition of c-Src (unknown origin) using biotinylated HER2 peptide as substrate at 10 uM by time resolved fluorescence method
[12] = biological target: T4, Mast/stem cell growth factor receptor Kit; assay: Inhibition of c-Kit (unknown origin) using biotinylated HER2 peptide as substrate by time resolved fluorescence method
[13] = Clearance in Balb/C mouse at 1 mg/kg, iv and 5 mg/kg, po; assay type: ADME, organism-based; conditions: in vivo
[14] = Volume of distribution at steady state in Balb/C mouse at 1 mg/kg, iv and 5 mg/kg, po; assay type: ADME, organism-based; conditions: in vivo, read-out: Vdss
[15] = Half life in Balb/C mouse at 1 mg/kg, iv and 5 mg/kg, po; assay type: ADME, organism-based; conditions: in vivo
[16] = Oral bioavailability in Balb/C mouse at 5 mg/kg; assay type: ADME, organism-based; conditions: in vivo
[17] = biological target: T4, Mast/stem cell growth factor receptor Kit; assay: Inhibition of c-Kit (unknown origin) using biotinylated HER2 peptide as substrate at 10 uM by time resolved fluorescence method
[18] = biological target: Proto-oncogene tyrosine-protein kinase Src (Homo sapiens) (UniProt P12931); assay: Inhibition of c-Src (unknown origin) using biotinylated HER2 peptide as substrate at 3 uM by time resolved fluorescence method
[19] = biological target: T5, Discoidin domain-containing receptor 2; assay: Inhibition of collagen I-induced DDR2 (unknown origin) phosphorylation expressed in HEK293 cells after 16 hrs by mesoscale discovery assay; assay type: cell-based
Method in brief: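 HEK293 cells stably transfected to overexpress DDR2 (wild type or I638F mutant lines were generated), then stimulated with collagen I. Tyrosine-phosphorylated DDR2 was measured by MesoScale Discovery immunoassay and an EC50 was derived from the concentration–response.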

[20] = biological target: Proto-oncogene tyrosine-protein kinase Src (Homo sapiens) (UniProt P12931); assay: Inhibition of c-Src (unknown origin) using biotinylated HER2 peptide as substrate at 100 uM by time resolved fluorescence method
[21] = biological target: T4, Mast/stem cell growth factor receptor Kit; assay: Inhibition of c-Kit (unknown origin) using biotinylated HER2 peptide as substrate at 3 uM by time resolved fluorescence method

Sequence of Proto-oncogene tyrosine-protein kinase Src (Homo sapiens) (P12931 2-536 limits assumed): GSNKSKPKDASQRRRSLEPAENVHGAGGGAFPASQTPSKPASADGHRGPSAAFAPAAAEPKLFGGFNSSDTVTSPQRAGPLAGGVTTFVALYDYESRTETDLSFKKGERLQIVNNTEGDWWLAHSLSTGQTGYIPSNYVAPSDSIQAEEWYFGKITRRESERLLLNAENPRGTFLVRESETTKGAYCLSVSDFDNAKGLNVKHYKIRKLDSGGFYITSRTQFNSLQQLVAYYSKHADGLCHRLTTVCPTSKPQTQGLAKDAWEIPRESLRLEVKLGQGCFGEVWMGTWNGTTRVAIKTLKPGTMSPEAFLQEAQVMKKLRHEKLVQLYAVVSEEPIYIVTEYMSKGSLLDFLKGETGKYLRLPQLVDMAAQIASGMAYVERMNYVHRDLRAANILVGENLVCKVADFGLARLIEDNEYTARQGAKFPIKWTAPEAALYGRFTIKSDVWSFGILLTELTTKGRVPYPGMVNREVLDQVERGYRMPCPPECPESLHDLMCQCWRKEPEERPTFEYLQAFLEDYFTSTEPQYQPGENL
T4 sequence (P10721 whole entry, the tested form may be a part): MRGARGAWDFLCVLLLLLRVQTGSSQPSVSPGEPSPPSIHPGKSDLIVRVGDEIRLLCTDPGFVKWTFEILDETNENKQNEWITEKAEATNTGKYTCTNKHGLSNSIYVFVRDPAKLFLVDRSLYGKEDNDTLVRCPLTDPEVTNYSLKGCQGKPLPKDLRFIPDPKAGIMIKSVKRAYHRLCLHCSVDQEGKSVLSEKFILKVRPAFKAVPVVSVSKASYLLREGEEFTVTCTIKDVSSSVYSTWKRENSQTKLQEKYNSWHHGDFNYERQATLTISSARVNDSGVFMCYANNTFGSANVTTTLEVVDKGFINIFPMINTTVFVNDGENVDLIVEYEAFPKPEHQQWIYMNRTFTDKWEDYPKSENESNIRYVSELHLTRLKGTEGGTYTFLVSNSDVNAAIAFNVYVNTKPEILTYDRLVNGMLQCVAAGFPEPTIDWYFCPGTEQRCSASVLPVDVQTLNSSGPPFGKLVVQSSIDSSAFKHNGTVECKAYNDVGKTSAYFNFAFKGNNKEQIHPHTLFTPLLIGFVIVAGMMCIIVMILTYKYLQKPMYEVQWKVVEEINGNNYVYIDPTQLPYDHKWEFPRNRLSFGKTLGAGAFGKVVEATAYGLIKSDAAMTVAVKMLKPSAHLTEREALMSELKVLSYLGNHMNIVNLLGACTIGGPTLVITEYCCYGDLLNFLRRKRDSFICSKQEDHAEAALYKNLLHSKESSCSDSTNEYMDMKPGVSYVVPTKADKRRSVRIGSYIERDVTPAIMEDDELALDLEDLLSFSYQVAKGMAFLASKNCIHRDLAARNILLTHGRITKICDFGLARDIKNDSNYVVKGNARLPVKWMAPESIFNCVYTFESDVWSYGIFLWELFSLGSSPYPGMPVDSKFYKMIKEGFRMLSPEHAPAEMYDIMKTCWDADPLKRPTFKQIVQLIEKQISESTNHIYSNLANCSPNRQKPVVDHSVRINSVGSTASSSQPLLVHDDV
T2 sequence (Q08345 whole entry, the tested form may be a part): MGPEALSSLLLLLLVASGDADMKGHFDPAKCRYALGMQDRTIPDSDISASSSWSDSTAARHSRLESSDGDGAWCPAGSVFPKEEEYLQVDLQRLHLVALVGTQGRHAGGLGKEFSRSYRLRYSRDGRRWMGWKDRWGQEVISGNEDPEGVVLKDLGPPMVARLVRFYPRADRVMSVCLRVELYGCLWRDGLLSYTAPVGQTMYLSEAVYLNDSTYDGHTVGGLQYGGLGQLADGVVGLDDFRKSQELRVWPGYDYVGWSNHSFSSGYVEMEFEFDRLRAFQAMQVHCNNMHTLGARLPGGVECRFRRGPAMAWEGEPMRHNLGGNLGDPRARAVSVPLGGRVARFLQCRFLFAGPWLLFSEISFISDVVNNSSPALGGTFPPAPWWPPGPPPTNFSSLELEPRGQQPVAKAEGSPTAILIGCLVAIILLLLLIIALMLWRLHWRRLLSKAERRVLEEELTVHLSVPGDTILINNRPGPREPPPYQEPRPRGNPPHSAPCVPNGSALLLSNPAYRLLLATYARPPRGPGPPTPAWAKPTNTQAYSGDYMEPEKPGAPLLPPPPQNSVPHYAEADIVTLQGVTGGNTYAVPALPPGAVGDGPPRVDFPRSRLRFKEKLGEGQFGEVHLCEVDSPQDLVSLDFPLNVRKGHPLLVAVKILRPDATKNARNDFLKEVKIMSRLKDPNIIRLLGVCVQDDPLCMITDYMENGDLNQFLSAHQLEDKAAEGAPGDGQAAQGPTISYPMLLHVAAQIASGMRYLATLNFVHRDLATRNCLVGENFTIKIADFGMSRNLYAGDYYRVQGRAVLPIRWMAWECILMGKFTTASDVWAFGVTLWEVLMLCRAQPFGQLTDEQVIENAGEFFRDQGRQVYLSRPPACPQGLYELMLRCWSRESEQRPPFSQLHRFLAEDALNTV

IC50 [9]: 0.0045 µM
inhibition [5]: 54%
inhibition [11]: 22%
IC50 [12]: 0.14 µM
Structure (SMILES): Cc1ccc([C@H](C)NC(=O)Nc2cccc(F)c2)cc1NC(=O)c1cnc2ccccn12

IC50 [9]: 1.3 µM
IC50 [2]: 1.5 µM
inhibition [17]: 47%
Structure (SMILES): Cc1ccc([C@@H](C)NC(=O)Nc2ccccc2)cc1NC(=O)c1cnc2ccccn12

IC50 [9]: 0.0081 µM
IC50 [2]: 0.006 µM
inhibition [11]: 4%
IC50 [12]: 0.31 µM
Structure (SMILES): Cc1ccc([C@H](C)NC(=O)Nc2ccccc2)cc1NC(=O)c1cnc2ccccn12

IC50 [9]: 0.0082 µM
inhibition [11]: 54%
IC50 [12]: 0.0098 µM
Structure (SMILES): Cc1ccc(CNC(=O)Nc2ccccc2)cc1NC(=O)c1cnc2ccccn12

Continued, compound first:

Structure (SMILES): O=C(NCc1cccnc1)Nc1ccccc1Cl
inhibition [1]: 32%
IC50 [2]: > 100 µM

Structure (SMILES): CN1CCN(CCOc2cc(OC3CCOCC3)c3c(Nc4c(Cl)ccc5c4OCO5)ncnc3c2)CC1
inhibition [3]: Active
inhibition [4]: Active

Structure (SMILES): Cc1nc(Nc2ncc(C(=O)Nc3c(C)cccc3Cl)s2)cc(N2CCN(CCO)CC2)n1 [DASATINIB]
inhibition [5]: 40%
IC50 [6]: 0.032 µM
IC50 [7]: 0.029 µM
inhibition [8]: 90%

Structure (SMILES): Cc1cn(-c2cc(NC(=O)c3ccc(C)c(Nc4nccc(-c5cccnc5)n4)c3)cc(C(F)(F)F)c2)cn1 [NILOTINIB]
inhibition [3]: Active
inhibition [4]: Active
IC50 [6]: 1.8 µM

Structure (SMILES): Cc1ccc([C@H](C)Nc2nc3cc(F)ccc3o2)cc1NC(=O)c1cnc2ccccn12
IC50 [9]: 0.0061 µM
inhibition [10]: 59%
inhibition [11]: 52%
IC50 [12]: 0.16 µM
clearance [13]: 16.6 mL/min/kg
Vd [14]: 1.9 L/kg
half-life [15]: 1.8 h
bioavailability [16]: 97%

Structure (SMILES): Cc1ccc(CNC(=O)Nc2cccc(F)c2)cc1NC(=O)c1cnc2ccccn12
IC50 [9]: 0.0033 µM
inhibition [5]: 54%
inhibition [18]: 40%
IC50 [12]: 0.019 µM
clearance [13]: 7.65 mL/min/kg
Vd [14]: 0.42 L/kg
half-life [15]: 0.83 h
bioavailability [16]: 62%
inhibition [3]: Active
inhibition [4]: Active
EC50 [19]: 0.0087 µM
IC50 [6]: > 10 µM
IC50 [7]: > 10 µM

Structure (SMILES): O=C(NCc1cccc(NC(=O)c2cnc3ccccn23)c1)Nc1ccccc1
IC50 [9]: 0.28 µM
IC50 [2]: 0.15 µM
inhibition [20]: 63%
IC50 [12]: 0.18 µM

Structure (SMILES): Cc1ccc([C@H](C)NC(=O)c2cccc(C(F)(F)F)c2)cc1NC(=O)c1cnc2ccccn12
IC50 [9]: 0.0058 µM
inhibition [5]: 44%
inhibition [11]: 48%
inhibition [21]: 49%
clearance [13]: 2.99 mL/min/kg
Vd [14]: 0.31 L/kg
half-life [15]: 1.4 h
bioavailability [16]: 55%
